The results in this text go back to ChEMBL document CHEMBL1125534, “Omega-[(omega-arylalkyl)aryl]alkanoic acids: a new class of specific LTA4 hydrolase inhibitors” (J Med Chem, 1992).

Assay [1] is described as follows: Inhibition of LTB4 biosynthesis by porcine leukocytes at LTA4 hydrolase level at a concentration of 2*10e-5 M. The class given is functional, Sus scrofa. The procedure, abridged:
(§1)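 Porcine leukocyte homogenate (cells at 10⁸/mL, sonicated) with CaCl₂ and ATP each at 2 mmol/L final. Preincubated 3 min at 25 °C with inhibitor (in ethanol or PBS) plus 5,8,11,14-[…] acid 4 μmol/L final to block 12-LO. Then incubated 5 min at 37 °C with [1-¹⁴C]arachidonic acid. LTB₄ and 6-trans-isomers separated by HPLC with radioactivity detection. Mean of ≥3 experiments.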

In assay [2] the test system is Leukotriene A-4 hydrolase (Sus scrofa). The experiment in a line: Inhibitory activity against Leukotriene A4 hydrolase at 100 mg/kg (po) in rat plasma extracts.
Assay [3] shares this test system. The experiment in a line: Inhibition of LTA4 hydrolase mediated LTB4 biosynthesis by porcine leukocytes at 2*10e-5M.
Assay [4] is described as follows: Evaluated for the inhibitory activity against Leukotriene A4 hydrolase. Further details: species or system Sus scrofa. The method, boiled down:
as §1

For assay [5], the system named is Leukotriene A-4 hydrolase (Sus scrofa). As to the kind of experiment: Inhibitory activity against Leukotriene A4 hydrolase at 5 mg/kg (po) in rat plasma extracts.
The test system is the same in assay [6]. The experiment in a line: Inhibitory activity against Leukotriene A4 hydrolase at 30 mg/kg (po) in rat plasma extracts.
For assay [7] the test system is unchanged. As to the kind of experiment: Inhibitory activity Leukotriene A4 hydrolase at 5 mg/kg (po) in rat plasma.
The test system is the same in assay [8]. The experiment in a line: Inhibitory activity against Leukotriene A4 hydrolase at 100 mg/kg (po) in rat plasma.

In turn, `CC(C)(C)c1ccc(Cc2ccc(CCCCCCC(=O)O)cc2)cc1` came in with an Inhibition in assay [1] of 0%.

Take `O=C(O)CCCCCC(=O)c1ccc(CCCc2ccccc2)s1`: the Inhibition in assay [1] was 66%.

In turn, `O=C(O)CCCCCc1ccc(CCCc2ccccc2)s1` registered an Inhibition in assay [1] of 61%.

On to `Nc1ccc(Cc2ccc(CCCCCCC(=O)O)cc2)cc1`, for which the inhibition in assay [2] came out at 31%; in assay [3] it was 89%; in assay [5], 29%. Moreover, in assay [4], the IC50 was 0.9 µM.

In the case of `O=C(O)CCCCCCc1ccc(Cc2ccccn2)cc1`, the inhibition in assay [3] turned out to be 76%. In assay [4], this compound gave an IC50 of 7.7 µM.

Compound `O=C(O)CCCCCCCc1ccc(CCCc2ccccc2)cc1` had an Inhibition in assay [1] of 45%.

In turn, `O=C(O)CCCCCCc1ccc(Cc2ccnc3ccccc23)cc1` showed an Inhibition in assay [1] of 0%.

`O=C(O)CNC(=O)CCCc1ccc(CCCc2ccccc2)s1`: the Inhibition in assay [1] amounted to 53%.

Take `O=C(O)CCCCCCc1ccc(CCCc2ccccc2)cc1`: the results for the inhibition in assay [6] and in assay [3] were 15% and 76%, respectively. The half-maximal inhibitory concentration (IC50) in assay [4] stood at 3.4 µM.

In assay [1], `O=C([O-])CCCCc1ccc(CCCc2ccccc2)cc1.[Na+]` gave an Inhibition of 35%.

Turning to `O=C(O)CCCCCCc1ccc(-c2ccccc2)s1`, the Inhibition in assay [1] was 67%.

In assay [3], `O=C(O)CCCCCSc1ccc(Cc2ccccc2)cc1` came in with an inhibition of 82%. The 50% inhibitory concentration (IC50) in assay [4] was determined as 9.1 µM.

In turn, `CC(=O)Nc1ccc(Cc2ccc(CCCCCCC(=O)O)cc2)cc1` came in with an Inhibition in assay [1] of 41%.

`O=C(O)CCCCCCc1ccc(CCCc2cccc(Cl)c2)s1`: the Inhibition in assay [1] is on record as 45%.

`O=C(O)CCCCCCc1ccc(Cc2ccccc2)cc1` returned an inhibition in assay [3] of 79%. In addition, the IC50 in assay [4] was 3 µM.

As for `O=C(O)CCCCCOc1ccc(Cc2ccccc2)cc1`, the Inhibition in assay [1] was determined as 69%.

In assay [1], `O=C(O)CCCCCS(=O)(=O)c1ccc(Cc2ccccc2)cc1` showed an Inhibition of 2%.

On to `O=C(O)CCCCCCc1ccc(Cc2ccc3ccccc3n2)cc1`, for which the Inhibition in assay [1] worked out at 48%.

`O=C(O)CCCC(=O)NCc1ccc(CCCc2ccccc2)s1`: the Inhibition in assay [1] came out at 38%.

In assay [3], `COc1ccc(CCCc2ccc(CCCCCCC(=O)O)s2)cc1` displayed an inhibition of 80%. Moreover, the IC50 in assay [4] is 9.7 µM.

On to `O=C(O)CCCCCCc1ccc(Cc2cnc3ccccc3c2)cc1`, for which the inhibition in assay [2] came to 27%; in assay [6], 19%; in assay [3], 85%; in assay [5] it was 27%. In addition, half-maximal inhibition in assay [4] (IC50) was put at 5 µM.

For the compound `COc1ccc(CCCc2ccc(SCCCCCC(=O)O)cc2)cc1`, the Inhibition in assay [1] is 35%.

Compound `c1ccc(CCCc2ccc(CCCCCCC3N=NN=N3)s2)cc1` yielded an Inhibition in assay [1] of 29%.

As for `O=C(O)CCCCCSc1ccc(CCCc2ccccc2)s1`, the inhibition is 19% in assay [2], 19% in assay [6], 79% in assay [3] and 4% in assay [5]. The compound also had a half-inhibitory concentration (IC50) in assay [4] of 2.8 µM.

Take `Cc1ccc(Cc2ccc(CCCCCCC(=O)O)cc2)cc1`: the inhibition in assay [3] came out at 63%. Moreover, in assay [4], the half-maximal inhibitory concentration (IC50) was determined as 21.1 µM.

For `CN(C)c1ccc(Cc2ccc(CCCCCCC(=O)O)cc2)cc1`, in assay [1], the Inhibition was found to be 29%.

On to `O=C(O)COCCCCc1ccc(CCCc2ccccc2)s1`, for which the inhibition in assay [2] was determined as 73%; in assay [7], 40%; in assay [6], 54%; in assay [3] it was 90%. Also, in assay [4], inhibition was half-maximal at 1.5 µM (IC50).

With `O=C(O)CCCNC(=O)Cc1ccc(CCCc2ccccc2)s1`, the Inhibition in assay [1] is given as 12%.

`O=C(O)CCCCCCc1ccc(Cc2ccc3ccccc3c2)cc1`: the Inhibition in assay [1] worked out at 22%.

Turning to `O=C(O)CCCCCSc1ccc(CCCc2ccccc2)cc1`, the figures for the inhibition in assay [2], in assay [6] and in assay [3] were 12%, 20% and 74%, respectively. The compound further displayed a half-maximal inhibitory concentration (IC50) in assay [4] of 6.2 µM.

`O=C(O)CCCCCS(=O)(=O)c1ccc(CCCc2ccccc2)s1` showed an Inhibition in assay [1] of 0%.

Regarding `O=C(O)CCCCCCc1ccc(Cc2ccc(Cl)cc2)cc1`, the inhibition in assay [2] was 7%; in assay [3], 73%; in assay [5], 22%. In assay [4], this compound came in with an IC50 of 7.2 µM.

In assay [1], `O=C(O)CCCCCCc1ccc(Cc2ccncc2)cc1` came in with an Inhibition of 43%.

The compound `O=C(O)CCCCCCc1ccc(Cc2ccc(C(F)(F)F)cc2)cc1` yielded an inhibition in assay [3] of 19%. Moreover, in assay [4], the half-maximal inhibitory concentration (IC50) turned out to be 188 µM.

Take `O=C(O)CCCCCCc1ccc(Cc2cccc3ccccc23)cc1`: in assay [1], the Inhibition amounted to 0%.

As for `COc1ccc(Cc2ccc(CCCCCCC(=O)O)cc2)cc1`, the inhibition in assay [3] came out at 69%. In assay [4], the midpoint of inhibition, the IC50, lay at 9.2 µM.

As for `O=C(O)CCCCCCc1ccc(CCc2ccccc2)cc1`, the inhibition in assay [3] is 43%. Further, the IC50 in assay [4] is 30 µM.

In turn, `O=C(O)CCCCCC(=O)c1ccc(CCCc2ccccc2)cc1` showed an Inhibition in assay [1] of 27%.

Turning to `O=C(O)CCCCCCc1ccc(CCc2ccccc2)s1`, the inhibition in assay [3] is 86%. In assay [4], this compound came in with an IC50 of 3.5 µM.

For `O=C(O)CCCCCCc1ccc(CCCc2ccccc2)s1`, the figures for the inhibition in assay [8], in assay [6] and in assay [5] were 82%, 44% and 0%, respectively. Further, it took 2.9 µM to reach half-maximal inhibition in assay [4] (IC50).

As to `O=C(O)CCCCCCc1ccc(Cc2ccccc2)s1`, the inhibition in assay [3] was found to be 51%. In assay [4], this compound came in with an IC50 of 15 µM.

Consider `O=C(O)CCCCCCc1ccc(CCCc2ccc(Cl)cc2)s1`, for which, in assay [1], the Inhibition came out at 63%.

In turn, `O=C(O)CCCCCCc1ccc(Cc2cccnc2)cc1` had an Inhibition in assay [1] of 65%.

For the compound `CC(C)(CCCCCc1ccc(CCCc2ccccc2)s1)C(=O)O`, the Inhibition in assay [1] came to 46%.

As to `NC(=O)CCCCCCc1ccc(CCCc2ccccc2)s1`, the Inhibition in assay [1] is 0%.

Regarding `O=C([O-])CCCCCCCc1ccc(CCCc2ccccc2)s1.[Na+]`, the Inhibition in assay [1] is 0%.

`N#CCCCCCCc1ccc(CCCc2ccccc2)s1`: the Inhibition in assay [1] stood at 0%.

The compound `O=C(O)CCCC(=O)CCc1ccc(CCCc2ccccc2)s1` returned an inhibition in assay [3] of 82%. In assay [4], this compound displayed a 50% inhibitory concentration (IC50) of 6.3 µM.

Regarding `O=C(O)CCCC(O)CCc1ccc(CCCc2ccccc2)s1` (configuration not stated), the inhibition in assay [3] worked out at 73%. This compound had a 50% inhibitory concentration (IC50) in assay [4] of 6.2 µM.

`NC(=O)Nc1ccc(Cc2ccc(CCCCCCC(=O)O)cc2)cc1` displayed an inhibition in assay [3] of 100%. Moreover, half-maximal inhibition in assay [4] (IC50) was put at 1.7 µM.

Compound `O=C(O)CCCCCCc1ccc(Cc2ccc(O)cc2)cc1` showed an Inhibition in assay [1] of 56%.

In the case of `O=C(O)CCCCCCc1ccc(-c2ccccc2)cc1`, the Inhibition in assay [1] was 41%.

`O=C([O-])CCCCCCc1ccc(CCCCc2ccccc2)s1.[Na+]`: in assay [1], the Inhibition was found to be 0%.

`O=C(O)CCCCCc1ccc(CCCc2ccccc2)cc1`: in assay [1], the Inhibition is on record as 43%.

`COC(=O)COCCCCc1ccc(CCCc2ccccc2)s1` came in with an Inhibition in assay [1] of 66%.

Consider `O=C(O)CCCCCCc1ccc(Cc2ccccc2Cl)cc1`, for which, in assay [1], the Inhibition is recorded as 0%.

In assay [1], `O=C([O-])CCCCc1ccc(CCCc2ccccc2)s1.[Na+]` came in with an Inhibition of 0%.

As for `O=C(O)CCCCCCc1ccc(CCCc2ccc(O)cc2)s1`, in assay [1], the Inhibition was determined as 69%.

For the compound `CNc1ccc(Cc2ccc(CCCCCCC(=O)O)cc2)cc1`, the Inhibition in assay [1] worked out at 78%.

`O=C(O)CCCCC[S+]([O-])c1ccc(CCCc2ccccc2)s1` (configuration not stated) showed an Inhibition in assay [1] of 0%.

Regarding `O=C(O)CCCCCCc1ccc(Cc2ccc([N+](=O)[O-])cc2)cc1`, the inhibition in assay [3] was 53%. Moreover, the half-maximal inhibitory concentration (IC50) in assay [4] worked out at 72.5 µM.

Take `CS(=O)(=O)Nc1ccc(Cc2ccc(CCCCCCC(=O)O)cc2)cc1`: the Inhibition in assay [1] stood at 0%.

What is called Inhibition is the drop in the measured response relative to a control, in per cent. Read a high Inhibition as a strong effect. As usually defined, the inhibition is the share of the control response that was lost under treatment. A high value points to a response far below the control. Broadly, the IC50 is the concentration needed to halve the response being measured. High values mean weaker potency, low ones greater potency.
